Assay outcomes as filed in PubChem BioAssay.
Compounds with a hit are over-represented: about 3.5% of the library has one in this group of screens.
MrgX1 antag: antagonists of human MrgX1 receptor, primary screen, HEK293 cells, Fluo-4 calcium flux; B-score at 10 µM; BAM8-22 antagonism; active compounds read low; AID 588676, 2011; hit rate 1.3% among 310,000; Mas-related G-protein coupled receptor member X1 (Homo sapiens), Q96LB2;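 active means calcium-response B-score plate-corrected more than 3 library SD below zero, starting fluorescence within 5 deviations, no agonist response on first addition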;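 further: peak minus trough fluorescence over baseline after final BAM8-22 challenge near maximal dose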
Target sequence (Q96LB2 whole entry, looked up): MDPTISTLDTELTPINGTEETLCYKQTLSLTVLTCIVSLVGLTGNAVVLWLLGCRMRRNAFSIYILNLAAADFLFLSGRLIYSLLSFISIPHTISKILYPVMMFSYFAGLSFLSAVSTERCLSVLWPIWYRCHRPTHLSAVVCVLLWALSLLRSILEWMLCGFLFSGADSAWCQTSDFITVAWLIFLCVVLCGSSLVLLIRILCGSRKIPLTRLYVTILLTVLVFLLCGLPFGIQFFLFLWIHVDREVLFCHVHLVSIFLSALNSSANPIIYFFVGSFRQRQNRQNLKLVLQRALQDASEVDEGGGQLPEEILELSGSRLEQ
MrgX1 PAM: positive allosteric modulators of MrgX1, primary screen, HEK293 cells, Fluo-4 calcium flux; AID 588675, 2011; B-score at 10 µM; hit rate 0.63% among 310,000; FDSS; active compounds read high;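 active means plate-corrected calcium response at least 3 library SD above typical, normal starting fluorescence, not activating the receptor alone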;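 further: compound read alongside a low EC10 to EC30 dose of BAM8-22 agonist; peak minus trough fluorescence over baseline measured at the second addition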
RGS4 block: RGS4 inhibitors, primary screen, cell-based, HEK293 M3R inducible RGS4, calcium flux; Regulator of G-protein signaling 4 (Homo sapiens), P49798; Fluo-4 calcium flux; active compounds read high; triggered by carbachol at its EC20; B-score at 10 µM; hit rate 0.45% among 310,000;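 active means B-score, a plate-corrected calcium signal, over three deviations above library mean, with baseline fluorescence within five deviations of library mean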;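 further: RGS4 expression induced by doxycycline in cells with stable M3 receptor; B-score is computed from the integrated fluorescence ratio over baseline after carbachol; higher B-score means a larger calcium signal and so more RGS4 inhibition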
Target sequence (P49798 whole entry, looked up): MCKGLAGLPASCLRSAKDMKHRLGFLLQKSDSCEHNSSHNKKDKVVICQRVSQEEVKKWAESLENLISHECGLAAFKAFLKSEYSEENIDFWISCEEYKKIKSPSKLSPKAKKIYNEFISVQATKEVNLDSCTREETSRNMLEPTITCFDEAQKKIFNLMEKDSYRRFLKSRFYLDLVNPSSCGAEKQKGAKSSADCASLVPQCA
RGS4 act: RGS4 potentiators or activators, primary screen, cell-based, HEK293 M3R inducible RGS4, calcium flux; B-score at 10 µM; carbachol calcium flux Fluo4; active compounds read low; hit rate 0.92% among 310,000; AID 463111, 2010;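 active means B-score of the integrated calcium signal more than 4 SD below the library mean, with starting fluorescence not abnormally high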;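 further: negative B-score means reduced calcium response which marks RGS4 activation or potentiation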
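Test system: HEK293 cells with stable M3R and inducible RGS4; also added: carbachol at ECmax as muscarinic agonist stimulus; schedule: dye loading 30 min 37 °C, buffer rest 30 min RT; technique: kinetic calcium fluorescence imaging with Fluo4-AM dye, 2 µM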
MrgX1 ag: agonists of human MrgX1 receptor, primary screen, HEK293 cells, Fluo-4 calcium flux; AID 588627, 2011; B-score at 10 µM; Mas-related G-protein coupled receptor member X1 (Homo sapiens), Q96LB2; hit rate 0.44% among 310,000; Fluo-4 calcium fluorescence, agonist mode; active compounds read high;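 active means calcium response B-score plate-corrected fluorescence ratio at least 3 library SD, with starting fluorescence B-score inside 5 SD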
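Material: MrgX1-expressing HEK293 cells; input: 15,000 cells per well; doses: test compound given as first of three sequential additions; schedule: overnight plating before 1 h dye loading; technique: Fluo-4 NW calcium-flux fluorescence, kinetic read; evaluation: baseline-normalised fluorescence change ratio, B-scored; control set: plate-wise positive and negative controls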
MrgX1 antag conf: MrgX1 receptor antagonists, duplicate retest, confirmation, HEK293 cells, Fluo-4 calcium flux; shares compounds with MrgX1 antag; BAM8-22 calcium flux; active compounds read low; remaining BAM8-22 calcium response % of control (active compounds read low), % at 10 µM; hit rate 19% among 2,300; AID 602420, 2012;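 active means remaining agonist calcium response no higher than 100% minus 3 SD of agonist-only control wells, with starting fluorescence near control levels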;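 further: agonist BAM8-22 given at a near maximal EC90 to ECmax level; peak minus minimum fluorescence divided by baseline after agonist addition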
HEK293 Ca flux: nonspecific calcium signal in parental HEK293, confirmation, counter-screen for MrgX1 antagonist project, parental HEK293 cells, Fluo-4 calcium flux; AID 624111, 2012; Fluo-4 calcium fluorescence, FDSS; fluorescence ratio F(max-min)/F0 at 10 µM; shares compounds with MrgX1 antag; hit rate 2% among 4,000;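 active means duplicate-averaged calcium fluorescence ratio at least three times the standard deviation of buffer wells, a nonspecific response in parental cells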
HEK293 Ca counter: calcium response in parental HEK293 cells, primary screen, counter-screen for MrgX1 allosteric activator project, cell-based, Fluo-4 calcium flux, duplicate | shares compounds with MrgX1 antag | Fluo-4 fluorescence ratio; active compounds read high | fluorescence ratio F(max-min)/F0 at 10 µM | hit rate 0.4% among 4,000;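 active means calcium fluorescence ratio, averaged over duplicates, at least 3 SD of the buffer-well ratio, meaning a nonspecific response in receptor-free cells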;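 further: untransfected parental HEK293 lacking MrgX1 used as counterscreen for MrgX1 allosteric activators; fluorescence change taken during the second addition on a kinetic imager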
HEK293 Ca cntr2: calcium response in parental HEK293 cells, primary screen, counter-screen for MrgX1 agonist project, cell-based, Fluo-4 calcium flux, duplicate, agonist mode | shares compounds with MrgX1 antag | Fluo-4 calcium fluorescence (FDSS); active compounds read high | fluorescence ratio F(max-min)/F0 at 10 µM | hit rate 8.7% among 4,000 | AID 624115, 2012;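 active means calcium fluorescence ratio at least three times the spread of buffer wells, meaning a non-specific response in parental cells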
Starred values were filed as active, the others as inactive; i = inactive; x = no result given.

SMILES	MrgX1 antag	MrgX1 PAM	RGS4 block	RGS4 act	MrgX1 ag	MrgX1 antag conf	HEK293 Ca flux	HEK293 Ca counter	HEK293 Ca cntr2
CCOC(=O)C(C)Sc1nc(=O)n2ccccc2n1 (centres undefined)	-5.1*	i	i	i	i	i	i	i	i
CCc1ccc2oc(=O)cc(CN3CCOCC3)c2c1	i	i	i	i	i	x	x	x	x
C=C1CCN([C@@H](C)C(=O)OCc2cccc(C)c2)S(=O)(=O)c2ccccc21	-11.4*	i	i	i	i	i	i	i	i
COc1ccc(N(C)C(=O)c2cn(C)c(=O)c3cc(OC)c(OC)cc23)cc1	i	i	i	i	i	x	x	x	x
COc1ccc(C(C)=O)cc1CSCc1cc(C(C)=O)ccc1OC	i	i	i	i	i	x	x	x	x
Cc1cccc(Cn2cc(/C=C/[N+](=O)[O-])c3ccccc32)c1	i	i	i	i	i	x	x	x	x
CC(=O)NC(CC(=O)NCCc1ccccc1)c1ccccc1 (centres undefined)	-4.9*	i	i	i	i	i	i	i	i
CCCOc1ccc(CNC(=S)Nc2ccccc2)cc1Cl	-6.74*	i	i	i	i	77.1%*	i	i	i
Cc1ccc2cc3c(N)[nH]nc3nc2c1	i	i	i	i	i	x	x	x	x
COc1ccc(NC(=O)CN2C(=O)CSc3ncccc32)cc1	i	i	i	i	i	x	x	x	x
CCCCOc1ccc(Br)cc1CSC(=N)N	x	x	i	i	x	x	x	x	x
COC1CCCN(C(=O)c2cccc(OC3CCN(S(C)(=O)=O)CC3)c2)C1 (centres undefined)	i	i	i	i	i	x	x	x	x
CCN(CC)CCn1c(=S)[nH]c2cc(C(=O)N3CC(C)CC(C)C3)ccc2c1=O (centres undefined)	i	i	i	i	i	x	x	x	x
Cc1ccc(S(=O)(=O)N2CCC(C(=O)NCCc3ccccn3)CC2)cc1	i	i	i	i	i	x	x	x	x
COCCOC(=O)C1=C(C)NC(=O)NC1c1cccc2ccccc12 (centres undefined)	i	i	i	i	i	x	x	x	x
COc1ccc(NC(=O)c2sc(Cl)nc2-c2ccccc2)cc1	i	i	i	i	i	x	x	x	x
Fc1ccc(COc2cccc(CNCc3ccncc3)c2)cc1	i	i	i	i	i	x	x	x	x
Cc1ccc(S(=O)(=O)CCc2nc3ccccc3[nH]2)cc1C	-4.67*	i	i	i	i	i	i	i	i
COc1ccc(-c2noc(CN(C(=O)c3cccs3)C(C)C)n2)cc1	-4.83*	i	i	i	i	i	i	i	i
CN1CCN(C2=Cc3ccccc3Sc3cc(F)c(F)cc32)CC1	i	i	i	i	i	x	x	x	x
C=CCn1c(N)nc2ccccc21	-4.61*	i	i	i	i	i	i	i	i
CC(=O)NCCc1c[nH]c2ccc(O)cc12	-5.08*	i	i	i	i	i	i	i	i
CCCOc1ccc(C(=O)NNC(=S)NC(C)=O)cc1	i	i	i	i	i	x	x	x	x
COC(=O)c1cccc(Nc2ncnc3sccc23)c1	-4.52*	i	i	i	i	i	i	i	i
COc1ccc(C(=O)NC2CC2)cc1OC1CCN(Cc2ccc(F)cc2F)CC1	-5.58*	i	i	i	i	i	i	i	i
SMILES	MrgX1 antag	MrgX1 PAM	RGS4 block	RGS4 act	MrgX1 ag	MrgX1 antag conf	HEK293 Ca flux	HEK293 Ca counter	HEK293 Ca cntr2
CCC(C)[C@H]1CNCCN1CCc1cc(C(F)(F)F)cc(C(F)(F)F)c1 (some centres undefined)	i	i	i	i	i	x	x	x	x
COc1cc(CN2CCN(Cc3ccc(C(F)(F)F)cc3)CC2)cc(OC)c1OC	i	i	i	i	i	x	x	x	x
COc1ccc(NC(=O)C2CCN(S(=O)(=O)c3c(C)noc3C)CC2)cc1Cl	i	i	i	i	i	x	x	x	x
CCOC(=O)c1ccc(-n2[nH]c(-c3ccccc3)cc2=O)cc1	-5.85*	i	i	i	i	71.3%*	i	i	i
COCCNC(=O)C(=O)NCC1OCCN1C(=O)c1ccc(Cl)cc1 (centres undefined)	-5.63*	i	i	i	i	i	i	i	i
Cc1nn(C)cc1CN(C)C(=O)c1nn2c(c1Cl)NC(c1cccs1)CC2C(F)(F)F (centres undefined)	-4.98*	i	i	i	i	73.7%*	i	i	i
O=C(CNS(=O)(=O)c1cccc2nsnc12)NCc1ccc(Cl)cc1	-7.31*	i	i	i	i	60.5%*	i	i	i
COc1cccc(COc2ccc3c(C)c(Cc4ccccc4)c(=O)oc3c2)c1	-6.28*	i	i	i	i	i	i	i	i
CN(C(=O)CCc1nc(-c2ccccc2F)no1)c1ccccc1	i	i	i	i	i	x	x	x	x
C[C@H]1CN=C(N(C)C)N1CC1CCCCC1	i	i	x	x	i	x	x	x	x
